Results taken from ChEMBL document CHEMBL1212913, “Quinazolin-4-one derivatives: A novel class of noncompetitive NR2C/D subunit-selective N-methyl-D-aspartate receptor antagonists” (J Med Chem, 2010).
pIC50: −log10 of the molar value.

Assays:
[1] = target: Glutamate NMDA receptor; Grin1/Grin2a (Rattus norvegicus, UniProt P35439+Q00959); assay: Antagonist activity at rat recombinant NR1-NR2A receptor expressed in Xenopus oocytes at holding potential of -40mV by two-electrode voltage-clamp electrophysiology; assay type: functional, cell-based, Oocyte; details: for pIC50: read-out: IC50
Outline: (§1)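 Oocytes expressing rat NR1-1a with NR2A, NR2B, NR2C or NR2D, clamped at −40 mV in Ba2+/HEPES recording solution pH 7.4, 23°C. Current evoked by 100 μM glutamate plus 30 μM glycine. Final DMSO 0.05-0.5%, 5-7 inhibitor concentrations, ≥4 oocytes each. IC50 from Hill fit of normalized mean composite data. […] Some NR2A oocytes given BAPTA-AM or K-BAPTA.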

[2] = species: Rattus norvegicus; assay: Selectivity ratio of IC50 for rat recombinant NR1-NR2A receptor to IC50 for rat recombinant NR1-NR2D receptor
Outline: (§2)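 Ratio of fitted IC50 values, either NR2A/NR2D or GluR1/NR2D, from two-electrode voltage-clamp Hill fits in oocytes. Where noted, calculated from IC50 values rounded to the nearest μM.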

[3] = target: Ionotropic glutamate receptor NMDA 1/2D (Rattus norvegicus, UniProt P35439+Q62645); assay: Antagonist activity at rat recombinant NR1-NR2D receptor expressed in Xenopus oocytes at holding potential of -40mV by two-electrode voltage-clamp electrophysiology; assay type: functional, cell-based, Oocyte
Outline: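 Oocytes expressing rat NR1-1a with NR2A, NR2B, NR2C or NR2D, clamped at −40 mV in Ba2+/HEPES recording solution pH 7.4, 23°C. Current evoked by 100 μM glutamate plus 30 μM glycine. Final DMSO 0.05-0.5%, 5-7 inhibitor concentrations, ≥4 oocytes each. IC50 from Hill fit of normalized mean composite data. Some NR2A oocytes given BAPTA-AM or K-BAPTA.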

[4] = target: Glutamate NMDA receptor; Grin1/Grin2c (Rattus norvegicus, UniProt P35439+Q00961); assay: Antagonist activity at rat recombinant NR1-NR2C receptor expressed in Xenopus oocytes at holding potential of -40mV by two-electrode voltage-clamp electrophysiology; assay type: functional, cell-based, Oocyte; outline: as §1
[5] = target: Glutamate NMDA receptor; Grin1/Grin2b (Rattus norvegicus, UniProt P35439+Q00960); assay: Antagonist activity at rat recombinant NR1-NR2B receptor expressed in Xenopus oocytes at holding potential of -40mV by two-electrode voltage-clamp electrophysiology; assay type: functional, cell-based, Oocyte; details: for pIC50: read-out: IC50; outline: as §1
[6] = target: Glutamate receptor 1 (Rattus norvegicus, UniProt P19490); assay: Antagonist activity at rat recombinant GLuR1 expressed in Xenopus oocytes assessed as inhibition of glutamate-induced current by two-electrode voltage-clamp electrophysiology; assay type: functional, cell-based, Oocyte
Outline: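 Two-electrode voltage clamp at −40 mV on Xenopus oocytes expressing rat GluR1, perfused with 90 NaCl, 1.0 KCl, 0.5 BaCl2, 0.005 EDTA, 10 HEPES (mM), pH 7.4, 23°C; activated by 100 μM glutamate. From 20 mM DMSO stocks, 5-7 concentrations, ≥4 oocytes each. Hill fit to mean composite curves normalized to control, minimum usually fixed at 0. Response >75% at 100 μM reported as >300 μM.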

[7] = species: Rattus norvegicus; assay: Selectivity ratio of IC50 for rat recombinant GLuR1 to IC50 for rat recombinant NR1-NR2D receptor; outline: as §2

Sequence of Glutamate NMDA receptor; Grin1/Grin2b (Q00960 whole entry, other chains not shown): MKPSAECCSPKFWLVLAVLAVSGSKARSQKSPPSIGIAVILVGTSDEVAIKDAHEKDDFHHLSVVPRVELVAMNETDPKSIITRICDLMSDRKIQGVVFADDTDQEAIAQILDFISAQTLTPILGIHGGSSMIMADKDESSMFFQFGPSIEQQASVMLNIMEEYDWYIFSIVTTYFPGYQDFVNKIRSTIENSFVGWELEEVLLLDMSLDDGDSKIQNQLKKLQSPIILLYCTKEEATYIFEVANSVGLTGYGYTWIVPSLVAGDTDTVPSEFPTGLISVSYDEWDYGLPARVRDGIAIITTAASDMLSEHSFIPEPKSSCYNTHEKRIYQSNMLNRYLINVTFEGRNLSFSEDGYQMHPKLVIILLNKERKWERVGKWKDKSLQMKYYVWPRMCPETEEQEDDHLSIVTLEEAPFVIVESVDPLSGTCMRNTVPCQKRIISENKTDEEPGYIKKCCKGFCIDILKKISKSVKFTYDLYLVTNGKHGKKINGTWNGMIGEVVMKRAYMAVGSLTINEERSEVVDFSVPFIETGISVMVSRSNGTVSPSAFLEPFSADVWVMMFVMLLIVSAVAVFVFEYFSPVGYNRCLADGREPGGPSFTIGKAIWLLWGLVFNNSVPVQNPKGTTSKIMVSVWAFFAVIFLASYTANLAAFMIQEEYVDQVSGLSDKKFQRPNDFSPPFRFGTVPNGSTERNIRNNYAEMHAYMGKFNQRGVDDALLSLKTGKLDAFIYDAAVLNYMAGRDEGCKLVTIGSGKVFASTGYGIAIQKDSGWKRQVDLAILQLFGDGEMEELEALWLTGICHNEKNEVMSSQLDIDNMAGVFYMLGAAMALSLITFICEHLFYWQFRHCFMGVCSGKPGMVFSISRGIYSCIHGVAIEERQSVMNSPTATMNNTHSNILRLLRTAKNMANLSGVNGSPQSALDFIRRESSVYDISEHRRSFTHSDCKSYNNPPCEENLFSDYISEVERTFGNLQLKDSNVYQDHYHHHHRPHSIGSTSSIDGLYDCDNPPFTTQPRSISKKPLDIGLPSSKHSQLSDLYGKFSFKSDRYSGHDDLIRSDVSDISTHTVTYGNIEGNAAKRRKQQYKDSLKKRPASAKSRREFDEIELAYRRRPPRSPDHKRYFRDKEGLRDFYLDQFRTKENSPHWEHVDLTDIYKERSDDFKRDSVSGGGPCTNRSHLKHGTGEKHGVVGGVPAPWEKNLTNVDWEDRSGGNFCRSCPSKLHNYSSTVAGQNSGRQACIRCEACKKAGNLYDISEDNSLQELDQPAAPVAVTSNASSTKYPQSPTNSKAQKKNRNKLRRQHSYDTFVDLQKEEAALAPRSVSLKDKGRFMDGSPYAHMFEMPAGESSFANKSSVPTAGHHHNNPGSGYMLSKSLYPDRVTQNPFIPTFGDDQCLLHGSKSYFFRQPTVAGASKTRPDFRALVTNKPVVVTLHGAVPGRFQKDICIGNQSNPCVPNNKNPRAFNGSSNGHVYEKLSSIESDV
Sequence of Glutamate NMDA receptor; Grin1/Grin2c (Q00961 whole entry, other chains not shown): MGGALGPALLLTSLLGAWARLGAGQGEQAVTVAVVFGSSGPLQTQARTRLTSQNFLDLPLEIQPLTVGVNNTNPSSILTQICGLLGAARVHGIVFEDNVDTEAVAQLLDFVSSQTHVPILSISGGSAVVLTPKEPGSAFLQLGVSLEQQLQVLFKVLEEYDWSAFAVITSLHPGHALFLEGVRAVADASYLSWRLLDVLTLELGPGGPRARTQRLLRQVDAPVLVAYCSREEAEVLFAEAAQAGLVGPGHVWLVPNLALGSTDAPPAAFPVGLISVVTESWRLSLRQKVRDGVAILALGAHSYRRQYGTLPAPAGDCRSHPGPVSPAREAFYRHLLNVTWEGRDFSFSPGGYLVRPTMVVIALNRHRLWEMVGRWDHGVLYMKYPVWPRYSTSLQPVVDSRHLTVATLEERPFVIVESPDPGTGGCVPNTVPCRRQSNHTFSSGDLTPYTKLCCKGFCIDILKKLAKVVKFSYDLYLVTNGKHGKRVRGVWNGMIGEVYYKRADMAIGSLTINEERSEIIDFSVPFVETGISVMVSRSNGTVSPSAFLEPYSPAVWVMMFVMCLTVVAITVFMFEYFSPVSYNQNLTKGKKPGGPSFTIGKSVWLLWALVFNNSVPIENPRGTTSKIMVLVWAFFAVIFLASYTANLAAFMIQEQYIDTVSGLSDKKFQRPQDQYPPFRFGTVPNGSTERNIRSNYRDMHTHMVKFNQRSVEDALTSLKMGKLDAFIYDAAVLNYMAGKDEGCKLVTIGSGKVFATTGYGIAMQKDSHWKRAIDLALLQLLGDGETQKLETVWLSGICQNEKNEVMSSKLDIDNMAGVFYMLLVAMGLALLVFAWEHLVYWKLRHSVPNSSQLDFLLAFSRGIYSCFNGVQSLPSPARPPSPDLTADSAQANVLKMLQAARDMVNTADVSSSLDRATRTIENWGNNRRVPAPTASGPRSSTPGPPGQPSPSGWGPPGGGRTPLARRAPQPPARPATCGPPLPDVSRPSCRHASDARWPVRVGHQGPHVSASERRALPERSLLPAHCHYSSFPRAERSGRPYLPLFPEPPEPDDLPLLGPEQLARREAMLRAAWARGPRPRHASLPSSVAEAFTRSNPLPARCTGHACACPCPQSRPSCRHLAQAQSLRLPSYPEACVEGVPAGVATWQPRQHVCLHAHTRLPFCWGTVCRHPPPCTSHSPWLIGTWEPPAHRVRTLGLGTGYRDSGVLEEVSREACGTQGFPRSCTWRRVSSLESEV
Sequence of Glutamate receptor 1 (P19490 whole entry, the tested form may be a part): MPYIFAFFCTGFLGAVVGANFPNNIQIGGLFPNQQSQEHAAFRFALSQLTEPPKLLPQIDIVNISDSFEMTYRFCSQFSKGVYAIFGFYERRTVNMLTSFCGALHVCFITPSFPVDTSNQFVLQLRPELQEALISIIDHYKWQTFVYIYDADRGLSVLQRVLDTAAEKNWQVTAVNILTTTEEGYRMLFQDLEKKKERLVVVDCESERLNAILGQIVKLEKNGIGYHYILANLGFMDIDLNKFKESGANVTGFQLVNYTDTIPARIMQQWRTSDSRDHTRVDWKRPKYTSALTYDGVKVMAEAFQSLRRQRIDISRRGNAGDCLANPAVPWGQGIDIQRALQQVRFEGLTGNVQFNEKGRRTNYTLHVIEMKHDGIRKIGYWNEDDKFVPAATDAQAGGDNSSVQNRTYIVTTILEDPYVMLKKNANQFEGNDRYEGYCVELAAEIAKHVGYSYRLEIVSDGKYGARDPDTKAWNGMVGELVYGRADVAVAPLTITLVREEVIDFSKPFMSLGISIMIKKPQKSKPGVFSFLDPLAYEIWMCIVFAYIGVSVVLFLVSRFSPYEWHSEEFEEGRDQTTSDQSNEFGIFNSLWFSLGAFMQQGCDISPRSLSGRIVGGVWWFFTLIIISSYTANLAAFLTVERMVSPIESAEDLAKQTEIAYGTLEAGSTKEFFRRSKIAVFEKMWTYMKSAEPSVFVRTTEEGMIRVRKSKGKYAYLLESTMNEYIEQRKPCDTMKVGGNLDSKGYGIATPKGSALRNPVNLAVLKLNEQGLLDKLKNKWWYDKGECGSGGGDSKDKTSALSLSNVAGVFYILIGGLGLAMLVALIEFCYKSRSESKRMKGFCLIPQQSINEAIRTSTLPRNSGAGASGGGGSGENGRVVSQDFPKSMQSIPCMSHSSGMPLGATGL
Sequence of Ionotropic glutamate receptor NMDA 1/2D (Q62645 whole entry, other chains not shown): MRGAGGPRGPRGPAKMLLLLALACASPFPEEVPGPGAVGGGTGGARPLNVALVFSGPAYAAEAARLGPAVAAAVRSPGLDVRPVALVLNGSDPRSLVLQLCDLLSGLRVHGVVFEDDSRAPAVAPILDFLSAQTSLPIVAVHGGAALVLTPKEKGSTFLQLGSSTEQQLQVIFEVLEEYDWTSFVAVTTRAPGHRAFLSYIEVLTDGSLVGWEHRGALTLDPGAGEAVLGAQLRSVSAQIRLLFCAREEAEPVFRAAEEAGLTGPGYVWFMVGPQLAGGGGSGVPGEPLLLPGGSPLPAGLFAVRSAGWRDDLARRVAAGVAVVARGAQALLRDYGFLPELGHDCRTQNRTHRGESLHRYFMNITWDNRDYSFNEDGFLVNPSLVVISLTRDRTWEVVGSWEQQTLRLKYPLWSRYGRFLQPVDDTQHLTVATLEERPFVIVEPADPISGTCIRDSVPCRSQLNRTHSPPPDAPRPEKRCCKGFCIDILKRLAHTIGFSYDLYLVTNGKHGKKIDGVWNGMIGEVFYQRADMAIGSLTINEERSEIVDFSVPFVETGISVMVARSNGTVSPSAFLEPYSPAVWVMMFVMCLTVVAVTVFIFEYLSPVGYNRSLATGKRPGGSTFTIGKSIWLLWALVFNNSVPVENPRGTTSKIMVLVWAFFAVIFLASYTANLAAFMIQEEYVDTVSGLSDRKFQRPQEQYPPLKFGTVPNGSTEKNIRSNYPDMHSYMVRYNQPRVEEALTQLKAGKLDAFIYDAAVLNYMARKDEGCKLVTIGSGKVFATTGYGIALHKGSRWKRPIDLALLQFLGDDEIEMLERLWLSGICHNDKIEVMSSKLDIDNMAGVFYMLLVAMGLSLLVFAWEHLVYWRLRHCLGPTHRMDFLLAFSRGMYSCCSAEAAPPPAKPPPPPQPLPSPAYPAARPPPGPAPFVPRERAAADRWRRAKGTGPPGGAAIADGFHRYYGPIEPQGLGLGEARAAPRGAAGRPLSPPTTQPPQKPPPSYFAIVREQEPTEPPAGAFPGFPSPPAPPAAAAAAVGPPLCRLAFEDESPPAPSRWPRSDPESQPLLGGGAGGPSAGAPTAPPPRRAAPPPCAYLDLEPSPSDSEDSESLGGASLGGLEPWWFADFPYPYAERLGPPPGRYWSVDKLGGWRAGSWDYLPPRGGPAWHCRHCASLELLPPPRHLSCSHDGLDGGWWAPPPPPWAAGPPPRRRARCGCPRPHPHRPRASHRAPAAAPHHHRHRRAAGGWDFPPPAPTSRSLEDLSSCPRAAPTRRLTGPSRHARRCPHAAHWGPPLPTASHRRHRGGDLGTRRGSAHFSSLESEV

Row | SMILES | pIC50 [1] | Ratio IC50 [2] | pIC50 [3] | pIC50 [5] | pIC50 [6] | pIC50 [4] | Ratio IC50 [7] | IC50 ([1]; oocyte) | IC50 ([5]; oocyte)
1 | N#Cc1ccc(/C=C/c2nc3ccccc3c(=O)n2-c2ccc(C(=O)O)cc2)cc1 | 4.03 | 3 | 4.47 | 3.97 | < 3.52 | 4.55 |  |  | 
2 | COc1ccc(-n2c(/C=C/c3cccnc3)nc3ccc(I)cc3c2=O)cc1 | < 3.52 |  | < 3.52 | < 3.52 | < 3.52 | < 3.52 | 1 |  | 
3 | O=C(O)c1ccc(-n2c(/C=C/c3cccc(C(F)(F)F)c3)nc3ccccc3c2=O)cc1 | 4.89 | 1 | 4.92 | 4.59 | 4.66 |  | 2 |  | 
4 | COc1ccc2nc(/C=C/c3cccc(C(=O)O)c3)n(-c3ccc(C(=O)O)cc3)c(=O)c2c1 | < 3.52 |  | 3.88 | < 3.52 | < 3.52 | < 3.52 |  |  | 
5 | Cc1cccc(-n2c(/C=C/c3cccnc3)nc3ccc(I)cc3c2=O)c1 | < 3.52 |  | < 3.52 | < 3.52 | < 3.52 | 3.62 | 1 |  | 
6 | O=C(O)c1ccc(-n2c(/C=C/c3ccccc3C(F)(F)F)nc3ccccc3c2=O)cc1 |  |  | 4.55 | < 3.52 | < 3.52 |  |  |  | 
7 | Cc1nc2ccc(I)cc2c(=O)n1-c1ccc(C(=O)O)cc1 | < 3.52 |  | < 3.52 | < 3.52 | < 3.52 | < 3.52 | 1 |  | 
8 | Cc1ccc2nc(CCc3ccccc3)n(-c3ccc(C(=O)O)cc3)c(=O)c2c1 | < 3.52 |  | 3.55 | 4.11 | < 3.52 | 3.74 |  |  | 
9 | O=C(O)c1ccc(-n2c(/C=C/c3ccccc3O)nc3ccccc3c2=O)cc1 | 4.70 | 1 | 4.74 | 4.74 | 4.44 |  | 2 |  | 
10 | O=C(O)COc1ccc(/C=C/c2nc3ccccc3c(=O)n2-c2ccc(C(=O)O)cc2)cc1 | < 3.52 |  | < 3.52 | < 3.52 | < 3.52 | < 3.52 | 1 |  | 
11 | O=c1c2cc(I)ccc2nc(/C=C/c2cccnc2)n1-c1cccc([N+](=O)[O-])c1 | < 3.52 |  | < 3.52 | < 3.52 | < 3.52 | < 3.52 | 1 |  | 
12 | O=C(O)c1ccc(-n2c(/C=C/c3cccc(O)c3)nc3ccccc3c2=O)cc1 | 4.28 | 3 | 4.77 | 4.52 | 4.62 |  | 1 |  | 
13 | O=C(O)c1ccc(-n2c(/C=C/c3cccc([N+](=O)[O-])c3)nc3cccc(Cl)c3c2=O)cc1 | < 3.52 |  | 4.85 | 3.96 | < 3.52 | 4.66 |  |  | 
14 | O=C(O)c1ccc(-n2c(/C=C/c3cccc([N+](=O)[O-])c3)nc3ccc([N+](=O)[O-])cc3c2=O)cc1 |  |  | 4.05 |  | < 3.52 | 3.69 |  | Not Active | Not Active
15 | O=c1c2ccccc2nc(/C=C/c2cccc([N+](=O)[O-])c2)n1-c1ccccc1 | < 3.52 |  | < 3.52 | < 3.52 | < 3.52 | < 3.52 | 1 |  | 
16 | O=C(O)c1ccc(-n2c(/C=C/c3ccc([N+](=O)[O-])cc3)nc3ccc(I)cc3c2=O)cc1 | < 3.52 | > 150 | 6.00 | < 3.52 | < 3.52 | 5.70 |  |  | 
17 | COc1ccc2nc(/C=C/c3cccc([N+](=O)[O-])c3)n(-c3ccc(C(N)=O)cc3)c(=O)c2c1 | < 3.52 |  | < 3.52 | 4.09 | < 3.52 | 4.24 | 1 |  | 
18 | Cc1ccc(-n2c(/C=C/c3cccnc3)nc3ccc(I)cc3c2=O)cc1 | < 3.52 |  | < 3.52 | < 3.52 | < 3.52 | < 3.52 | 1 |  | 
19 | O=C(O)c1ccc(-n2c(/C=C/c3ccccc3)nc3ccccc3c2=O)cc1 | 4.08 | 3 | 4.48 | 4.07 | 4.60 |  | 1 |  | 
20 | COc1ccc2nc(/C=C/c3ccc([N+](=O)[O-])cc3)n(-c3ccc(C(=O)O)cc3)c(=O)c2c1 | 3.71 | 28 | 5.15 | 3.69 | < 3.52 | 4.89 |  |  | 
21 | COc1ccc2nc(/C=C/c3cccc([N+](=O)[O-])c3)n(-c3ccc(C#N)cc3)c(=O)c2c1 | < 3.52 |  | < 3.52 | < 3.52 | < 3.52 | < 3.52 | 1 |  | 
22 | O=C(O)c1ccc(-n2c(/C=C/c3cccc([N+](=O)[O-])c3)nc3cc4c(cc3c2=O)OCO4)cc1 | 3.95 | 3 | 4.44 | 3.79 | < 3.52 | 4.40 |  |  | 
23 | O=C(O)c1ccc(/C=C/c2nc3ccccc3c(=O)n2-c2ccc(C(=O)O)cc2)cc1 | < 3.52 |  | < 3.52 | < 3.52 | < 3.52 | < 3.52 | 1 |  | 

The next lines start with results.

Row | pIC50 [1] | Ratio IC50 [2] | pIC50 [3] | pIC50 [5] | pIC50 [6] | SMILES | pIC50 [4] | Ratio IC50 [7] | IC50 ([1]; oocyte) | IC50 ([5]; oocyte)
24 |  | 16 |  |  |  | O=C(O)c1ccc(-n2c(/C=C/c3cccc([N+](=O)[O-])c3)nc3ccc(Cl)cc3c2=O)cc1 |  | 7 |  | 
25 | < 3.52 |  | 5.22 | < 3.52 | < 3.52 | O=C(O)c1ccc(-n2c(/C=C/c3ccc([N+](=O)[O-])cc3)nc3c(Cl)cc(Cl)cc3c2=O)cc1 | 5.05 |  |  | 
26 | < 3.52 |  | 5.10 | 3.55 | < 3.52 | O=C(O)c1cccc(-n2c(/C=C/c3ccc([N+](=O)[O-])cc3)nc3ccc(I)cc3c2=O)c1 | 5.05 |  |  | 
27 | 4.39 | 2 | 4.77 | 3.86 | < 3.52 | Cc1ccc(/C=C/c2nc3ccccc3c(=O)n2-c2ccc(C(=O)O)cc2)cc1 |  |  |  | 
28 | 4.21 | 4 | 4.82 | 4.26 | 3.63 | O=C(O)c1ccc(-n2c(/C=C/c3ccc(C(F)(F)F)cc3)nc3ccccc3c2=O)cc1 |  | 16 |  | 
29 | 4.68 | 1 | 4.74 | 4.47 | < 3.52 | Cc1cccc(/C=C/c2nc3ccccc3c(=O)n2-c2ccc(C(=O)O)cc2)c1 |  |  |  | 
30 | 4.07 | 1 | 4.09 | 4.03 | 4.21 | Cc1ccccc1/C=C/c1nc2ccccc2c(=O)n1-c1ccc(C(=O)O)cc1 |  | 1 |  | 
31 | 4.42 | 1 | 4.44 | 4.46 | 3.96 | O=C(O)c1ccc(-n2c(/C=C/c3ccc(O)cc3)nc3ccccc3c2=O)cc1 |  | 3 |  | 
32 | 4.62 | 3 | 5.05 | 4.44 | 4.57 | COc1cccc(/C=C/c2nc3ccccc3c(=O)n2-c2ccc(C(=O)O)cc2)c1 |  | 3 |  | 
33 | 4.68 | 4 | 5.22 | 4.51 | < 3.52 | O=C(O)c1ccc(-n2c(/C=C/c3ccc4ccccc4c3)nc3ccccc3c2=O)cc1 | 4.85 |  |  | 
34 | < 3.52 |  | 4.52 | 3.84 | < 3.52 | C=CCOc1ccc(/C=C/c2nc3ccccc3c(=O)n2-c2ccc(C(=O)O)cc2)cc1 | 3.95 |  |  | 
35 | 3.62 | 15 | 4.80 | 3.62 | < 3.52 | COc1ccc2nc(/C=C/c3ccc([N+](=O)[O-])cc3)n(-c3cccc(C(=O)O)c3)c(=O)c2c1 | 4.68 |  |  | 
36 | < 3.52 |  | 4.80 | 3.58 | < 3.52 | O=C(O)c1ccc(-n2c(/C=C/c3ccc4c(c3)OCCO4)nc3ccccc3c2=O)cc1 | 4.59 |  |  | 
